Rows were chosen to be rich in hits. Some 3% of all compounds tested hit in one or more screens of this group.
SENP7 block = SENP7 protease inhibition. Q9BQF6. recombinant SENP7, Z-RLRGG-aminoluciferin luminescence, 40 min. inhibition, % at 5 µM. 1.5% of 330,000 active. AID 434973;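 active means inhibition above about 50% at the single test dose, limit read from the data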;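 further: plate controls were DMSO with enzyme for no effect and no enzyme buffer wells for full effect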
SENP8 block-1 = blocks human SENP8 cleavage of Nedd8 substrate. recombinant SENP8, Nedd8 substrate fluorescence. AID 602440. inhibition, % at 20 µM. 0.64% of 360,000 active; in the data active means inhibition mostly above about 40%, no sharp cut-off; inactive means mostly below about 27%
SENP8 block-2 = SENP8 protease inhibition. Q96LD8. purified SENP8, Z-RLRGG-aminoluciferin cleavage, luminescence. inhibition, % at 10 µM. 1.2% of 330,000 active; in the data active means inhibition above about 50%
Apaf1 inhib = human Apaf-1 inhibition. inhibition, % at 20 µM. O14727. 0.71% of 330,000 active. reconstituted apoptosome caspase-3 activity, DEVD-Rh110 fluorescence. AID 489030; active means inhibition of at least 40% at 20 µM;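 further: plate controls were DMSO wells for no effect and DEVD-CHO caspase inhibitor wells for full effect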
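Material: reconstituted apoptosome with Apaf-1, cytochrome c, caspase-9, procaspase-3, dATP; medium: pH 7.5 Hepes buffer with CHAPS, BSA, DTT; also added: cytochrome c and DEVD-Rh110 substrate; timing: 30 min plus 50 min, RT; signal: Rh110 fluorescence intensity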
UBC13 inh = inhibitors of human UBC13 polyubiquitin chain formation | TR-FRET | inhibition, % at 20 µM | 0.47% of 330,000 active; in the data active means inhibition above about 45%, passing the limit was not always enough; inconclusive means no clear call, values can overlap the other calls
SENP6 block = blocks the human protease SENP6 | AID 2599 | 1.8% of 330,000 active | Recombinant SENP6 catalytic domain, aminoluciferin luminescence | inhibition, % at 10 µM;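 active means inhibition above about 50% at the single tested dose, limit read from the data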;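 further: plate controls were DMSO wells with enzyme for no effect and DMSO wells lacking enzyme for full effect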
* hit, by the source's call.

For C[C@@H]1CN([C@H](C)CO)C(=O)CCCn2nncc2CO[C@@H]1CN(C)C(=O)Oc1ccc2ccccc2c1 the results were SENP8 block-1 8.
O=C1C=Cc2ccccc2C1=O was read as SENP7 block 3, SENP8 block-2 16, Apaf1 inhib 62*, UBC13 inh -43 and SENP6 block 26.
Cc1nn(Cc2ccccc2)c(C)c1C(=O)OCC(=O)NCc1ccco1 was read as SENP7 block 4, SENP8 block-1 5, SENP8 block-2 6, Apaf1 inhib -10, UBC13 inh 2 and SENP6 block -1.
`CN1C(=O)C(=Cc2ccc(N3CCCCC3)o2)C(=O)N(C)C1=S` gave SENP7 block 11, SENP8 block-1 43*, SENP8 block-2 1, Apaf1 inhib 9, UBC13 inh inactive and SENP6 block -15.
COc1ccc(-n2c(=O)[nH]c3ccccc3c2=O)c(OC)c1 was read as SENP7 block -2, SENP8 block-1 12, SENP8 block-2 -5, Apaf1 inhib 3, UBC13 inh -10 and SENP6 block -10.
For COc1cc([N+](=O)[O-])c2ncccc2c1[N+](=O)[O-] the results were SENP8 block-1 30.
For O=C1NC(=O)N(Cc2ccc(F)cc2)C(=O)/C1=C\c1ccc(N2CCCC2)cc1 the results were SENP7 block 4, SENP8 block-1 2, SENP8 block-2 1, Apaf1 inhib 9, UBC13 inh -23 and SENP6 block 3.
Cc1c(CCC(=O)N2C[C@H]3C[C@@H](C2)c2cccc(=O)n2C3)c(=O)oc2c(C)c(O)ccc12 was read as SENP8 block-1 -2.
For Oc1ccc(O)c2c1C1(Cl)C(Cl)=C(Cl)C2(Cl)C1(Cl)Cl the results were SENP8 block-1 9.
`CN1CCCC2c3ccccc3CCC21` (centres undefined) gave SENP8 block-1 -20.
CC[n+]1c(-c2ccccc2)c2cc(N)ccc2c2ccc(N)cc21 was read as SENP8 block-1 97*.
Screening NCCc1cc(O)c(O)cc1O returned SENP8 block-1 36*.
O=C1CCC2(O)C3Cc4ccc(O)c5c4C2(CCN3Cc2ccoc2)C1O5 (centres undefined) was read as SENP8 block-1 -8.
CCn1nc(-c2cccs2)nc2c(=O)n(C)c(=O)nc1-2 was read as SENP8 block-1 80*.
Screening COc1ccc(CN2C(=O)NC(=O)/C(=C/c3ccc([N+](=O)[O-])s3)C2=O)cc1 returned SENP7 block 3, SENP8 block-1 43*, SENP8 block-2 11, Apaf1 inhib 37, UBC13 inh -60 and SENP6 block 34.
`CCOc1ccc2nc(N=Nc3c(O)[nH]c(=O)[nH]c3=O)sc2c1` gave SENP7 block -2, SENP8 block-1 45*, SENP8 block-2 3, Apaf1 inhib -5, UBC13 inh -153 and SENP6 block 0.
O=C1NC(=O)N(Cc2ccc(F)cc2)C(=O)/C1=C\c1ccc([N+](=O)[O-])s1 was read as SENP7 block 4, SENP8 block-1 50*, SENP8 block-2 18, Apaf1 inhib 33, UBC13 inh -48 and SENP6 block 32.
`NC(=Nc1ccccc1)NN=Cc1c[nH]c2ccccc12` gave SENP8 block-1 10.
Clc1ccc(CSC(Cn2ccnc2)c2ccc(Cl)cc2Cl)cc1 (centres undefined) was read as SENP7 block -5, SENP8 block-1 7, SENP8 block-2 -13, Apaf1 inhib 39, UBC13 inh 44 and SENP6 block -8.
For CCN1/C(=C\C=C\C2=[N+](CC)c3ccccc3C2(C)C)C(C)(C)c2ccccc21 the results were SENP7 block 17, SENP8 block-1 18, SENP8 block-2 25, Apaf1 inhib 56*, UBC13 inh -257 and SENP6 block 7.
For Fc1cccc(-c2ccc3c(c2)CN(c2cccc(Cl)c2)Cc2cnnn2-3)c1 the results were SENP8 block-1 9.
`CCCCCN1C(=O)c2ccccc2[C@@]2(C(=O)OCC)Cc3cc(OC)ccc3[C@@H]12` gave SENP8 block-1 9.
Screening CC(=O)c1ccc2c(c1)C1C(Cl)C(Sc3ccccc3[N+](=O)[O-])CC1C(C(=O)O)N2 (centres undefined) returned SENP8 block-1 78*.
NC(Cc1cc(O)c(O)cc1O)C(=O)O (centres undefined) was read as SENP7 block -13, SENP8 block-2 6, Apaf1 inhib 84*, UBC13 inh inconclusive and SENP6 block -33.

Screening data as filed in PubChem.
